One assay deals with MCF7. Kind of assay: Cytotoxicity in human MCF7 cells assessed as reduction in cell viability incubated for 48 hrs by MTT assay. The class given is cell-based. The note with it: MCF7, 48 h. The gist of the method:
(§1)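 Cells grown in RPMI-1640 with 10% heat-inactivated FBS at 37 °C, 5% CO2. Compounds were dissolved in DMSO and given as serial dilutions to cells seeded at 5 × 10^3 per well in log phase, for 48 h. MTT (5 mg/mL) was then added for 4 h, formazan dissolved in DMSO, and absorbance read at 570 nm.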

The test system of a further assay is NCI/ADR-RES. Kind of assay: Cytotoxicity in doxorubicin-resistant human MCF7/ADR cells assessed as reduction in cell viability incubated for 48 hrs by MTT assay. The class given is cell-based. The gist of the method:
as §1
In general terms: Tetrazolium assays rely on reduction of a dye to a coloured formazan, in cell work by metabolically active cells.

Bounds are passed on as bounds.

Among the data in ChEMBL document CHEMBL4422701, “Jatrophane Diterpenoids from Euphorbia glomerulans” (J Nat Prod, 2019) are IC50 values, retold here.

A word on the IC50: it is the concentration at which inhibition is half-maximal.

Turning to `C=C1[C@H](O)[C@H]2[C@@H](OC(=O)c3ccccc3)[C@](C)(OC(C)=O)C[C@]2(O)[C@H](OC(C)=O)[C@@H](C)/C=C/C(C)(C)C(=O)[C@H](OC(C)=O)[C@H]1OC(C)=O`, the IC50 in the assay on MCF7 and in the assay with NCI/ADR-RES was above 100 µM throughout.
In the case of `C=C1[C@H](O)[C@H]2[C@@H](OC(=O)c3ccccc3)[C@](C)(O)C[C@]2(O)[C@H](OC(C)=O)[C@@H](C)/C=C/C(C)(C)C(=O)[C@H](OC(C)=O)[C@H]1OC(=O)c1ccccc1`, the IC50 with MCF7 and in the assay on NCI/ADR-RES was above 100 µM in each case.
Take `C=C1[C@H](OC(C)=O)[C@H]2[C@@H](OC(=O)c3ccccc3)[C@](C)(O)C[C@]2(O)C(=O)[C@@H](C)/C=C/C(C)(C)C(=O)[C@H](OC(=O)C(C)C)[C@H]1OC(C)=O`: the IC50 with MCF7 and in the assay on NCI/ADR-RES was above 100 µM in each case.
With `C=C1[C@H](OC(C)=O)CC(=O)C(C)(C)/C=C/[C@H](C)C(=O)[C@@]2(OC(C)=O)C[C@H](C)[C@H](OC(=O)c3ccccc3)[C@@H]2[C@H]1OC(C)=O`, the IC50 with MCF7 was 51.1 µM; in the assay with NCI/ADR-RES, 39.3 µM.
Consider `C=C1[C@H](OC(C)=O)CC(=O)C(C)(C)/C=C/[C@H](C)C(=O)[C@@]2(OC(C)=O)C[C@H](C)[C@H](OC(C)=O)[C@@H]2[C@H]1OC(=O)c1ccccc1`, for which the IC50 with MCF7 and in the assay with NCI/ADR-RES was above 100 µM throughout.
In the case of `C=C1[C@H](OC(C)=O)[C@H]2[C@@H](OC(=O)c3ccccc3)[C@](C)(OC(C)=O)C[C@]2(O)C(=O)[C@@H](C)/C=C/C(C)(C)C(=O)[C@H](OC(C)=O)[C@H]1OC(=O)C(C)C`, the IC50 with MCF7 and with NCI/ADR-RES was above 100 µM each time.
As to `C=C1[C@H](OC(C)=O)[C@H]2[C@@H](OC(=O)c3ccccc3)[C@@H](C)C[C@]2(OC(C)=O)C(=O)[C@@H](C)/C=C/C(C)(C)C(=O)[C@H](O)[C@H]1OC(C)=O`, the IC50 in the assay on MCF7 and with NCI/ADR-RES was above 100 µM throughout.
For the molecule `C=C1[C@H](OC(C)=O)[C@H]2[C@@H](OC(=O)c3ccccc3)[C@@H](C)C[C@]2(OC(C)=O)C(=O)[C@@H](C)/C=C/C(C)(C)C(=O)[C@H](OC(C)=O)[C@H]1OC(C)=O`, the IC50 in the assay on MCF7 and in the assay on NCI/ADR-RES was above 100 µM in each case.
Consider `C=C1[C@H](OC(=O)c2ccccc2)[C@H]2[C@@H](OC(C)=O)[C@@H](C)C[C@]2(OC(C)=O)C(=O)[C@@H](C)/C=C/C(C)(C)C(=O)[C@H](O)[C@H]1OC(C)=O`, for which the concentration for half-maximal inhibition (IC50) in the assay on MCF7 and in the assay on NCI/ADR-RES was above 100 µM throughout.
With `C=C1[C@H](OC(=O)c2ccccc2)[C@H]2[C@@H](OC(C)=O)[C@@H](C)C[C@]2(OC(C)=O)C(=O)[C@@H](C)/C=C/C(C)(C)C(=O)[C@H](OC(=O)c2ccccc2)[C@H]1OC(C)=O`, the IC50 in the assay on MCF7 and in the assay with NCI/ADR-RES was above 100 µM throughout.
For the molecule `C=C1[C@H](OC(=O)c2ccccc2)[C@@H](OC(C)=O)[C@@H](OC(C)=O)C(C)(C)/C=C/[C@H](C)C(=O)[C@@]2(OC(C)=O)C[C@H](C)[C@H](OC(=O)c3ccccc3)[C@@H]2[C@H]1OC(C)=O`, the IC50 with MCF7 and in the assay with NCI/ADR-RES was above 100 µM throughout.
With `C=C1[C@H](OC(C)=O)[C@H]2[C@@H](OC(=O)c3ccccc3)[C@@H](C)C[C@]2(OC(C)=O)C(=O)[C@@H](C)/C=C/C(C)(C)C(=O)[C@H](O)[C@H]1OC(=O)c1ccccc1`, the IC50 with MCF7 and in the assay on NCI/ADR-RES was above 100 µM each time.
In the case of `C=C1[C@H](OC(C)=O)[C@H]2[C@@H](OC(=O)c3ccccc3)[C@](C)(O)C[C@]2(O)C(=O)[C@@H](C)/C=C/C(C)(C)C(=O)[C@H](OC(C)=O)[C@H]1OC(=O)c1ccccc1`, the IC50 in the assay with MCF7 and with NCI/ADR-RES was above 100 µM throughout.
In the case of `C=C1[C@H](OC(C)=O)[C@H]2[C@@H](OC(=O)c3ccccc3)[C@](C)(OC(C)=O)C[C@]2(O)C(=O)[C@@H](C)/C=C/C(C)(C)C(=O)[C@H](OC(=O)C(C)C)[C@H]1OC(C)=O`, the IC50 was 50.2 µM with MCF7 and above 100 µM with NCI/ADR-RES.
Taken in the same sequence, the figures for `C=C1[C@H](OC(C)=O)[C@H]2[C@@H](OC(=O)c3ccccc3)[C@@H](C)C[C@]2(O)C(=O)[C@@H](C)/C=C/C(C)(C)C(=O)[C@H](O)[C@H]1OC(C)=O` were above 100 µM and above 100 µM.
Taken in the same sequence, the figures for `C=C1[C@H](OC(C)=O)[C@H]2[C@@H](OC(=O)c3ccccc3)[C@@H](C)C[C@]2(OC(C)=O)C(=O)[C@@H](C)/C=C/C(C)(C)C(=O)[C@H](OC(C)=O)[C@H]1OC(=O)c1ccccc1` were above 100 µM and above 100 µM.
On the same counts, the results for `C=C1[C@H](OC(C)=O)[C@H]2[C@@H](OC(=O)CC(C)=O)[C@@H](C)C[C@]2(O)C(=O)[C@@H](C)/C=C/C(C)(C)C(=O)[C@H](OC(C)=O)[C@H]1OC(=O)c1ccccc1` are above 100 µM and above 100 µM.
On to `COc1cccc2c1C(=O)c1c(O)c3c(c(O)c1C2=O)C[C@@](O)(C(=O)CO)C[C@@H]3O[C@H]1C[C@H](N)[C@H](O)[C@H](C)O1` [DOXORUBICIN], for which, in the assay on NCI/ADR-RES, the IC50 came to 64.8 µM.
